The values below come from ChEMBL document CHEMBL3091381, “In vitro cytotoxicity on human ovarian cancer cells by T-type calcium channel blockers” (Bioorg Med Chem Lett, 2013).

Activity calls are given as the source filed them. No cut-off for these calls is given here. Where only a bound is given, the exact number is not on record here.

The test system of data set [1] is SK-OV-3. Description: Cytotoxicity against human SKOV3 cells after 48 hrs by MTT assay. The class given is functional, cell-based. The conditions noted are these: SK-OV-3, 48 h. In short, it runs like this:
(§1)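 MTT viability assay. Cells were seeded and grown 24 h, then exposed 48 h to a range of concentrations of test agent in DMSO (0.1% final), with vehicle-matched DMSO controls. Medium was replaced by 0.5 mg/mL MTT in RPMI with 10% FBS for 2 h at 37 °C. Dye was solubilized and absorbance read. IC50 from dose–response curves, three independent experiments.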

Data set [2] has as its target T1, Voltage-dependent T-type calcium channel subunit alpha-1G (Homo sapiens, UniProt O43497). Description: Inhibition of t-type Cav3.1 channel (unknown origin) expressed in HEK293 cells assessed as inhibition of 50 ms depolarizing voltage step-induced current by whole cell patch-clamp method. The class given is cell-based.
A short description of data set [3]: Cytotoxicity against human paclitaxel-resistant A2780T cells after 48 hrs by MTT assay. In kind it is functional, cell-based. The conditions noted are these: A2780/Taxol. In short, it runs like this: as §1
In general terms: Tetrazolium assays rely on reduction of a dye to a coloured formazan, in cell work by metabolically active cells.

Data set [4] addresses T1, Voltage-dependent T-type calcium channel subunit alpha-1G. Briefly: Inhibition of t-type Cav3.1 channel (unknown origin) expressed in HEK293 cells assessed as inhibition of 50 ms depolarizing voltage step-induced current at 1 uM by whole cell patch-clamp method relative to control. In kind it is cell-based.
The test system of data set [5] is A2780. Description: Cytotoxicity against human A2780 cells after 48 hrs by MTT assay. In kind it is functional, cell-based. The conditions noted are these: A2780, 48 h. The essentials:
as §1

Data set [6] in a line: Ratio of IC50 for mibefradil to compound IC50 for human paclitaxel-resistant A2780T cells. In kind it is functional.
Data set [7] relates to A2780. Description: Cell cycle arrest in human A2780 cells assessed as accumulation at G0/G1 phase at 6 uM after 24 hrs by FACS analysis. The class given is functional. In short, it runs like this:
(§2)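 A2780 or paclitaxel-resistant A2780-T cells treated 24 h with compound at 0, 2, 4, 6 or 8 µM, depending on the series. Fixed cells were washed in PBS and stained 30 min in the dark with PI plus 100 µg/mL DNase-free RNase A. Phase distribution was read by flow cytometry. Means ± SD of three independent experiments; ANOVA with Dunnett's post-hoc test versus untreated control.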
(In general: A flow cytometer gives signals particle by particle.)

Data set [8] has as its system A2780. Description: Cell cycle arrest in human A2780 cells assessed as accumulation at sub-G1 phase at 8 uM after 24 hrs by FACS analysis (reference value: 3.1%). In kind it is functional. In short, it runs like this:
as §2

The subject of data set [9] is A2780. Description: Cell cycle arrest in human A2780 cells assessed as accumulation at S phase at 6 uM after 24 hrs by FACS analysis. The class given is functional. In short, it runs like this: as §2
Data set [10] concerns A2780. Briefly: Cell cycle arrest in human A2780 cells assessed as accumulation at sub-G1 phase at 6 uM after 24 hrs by FACS analysis. In kind it is functional. The essentials:
as §2

The nature of data set [11]: Cell cycle arrest in human paclitaxel-resistant A2780T cells assessed as accumulation at sub-G1 phase at 8 uM after 24 hrs by FACS analysis. Conditions: A2780/Taxol. The class given is functional, cell-based. In short, it runs like this: as §2
Data set [12] has as its system A2780. Description: Cell cycle arrest in human A2780 cells assessed as accumulation at G2/M phase at 6 uM after 24 hrs by FACS analysis. In kind it is functional. The essentials: as §2
Data set [13] concerns A2780. Description: Cell cycle arrest in human A2780 cells assessed as accumulation at sub-G1 phase at 2 to 4 uM after 24 hrs by FACS analysis. The class given is functional. The essentials: as §2
Data set [14] is described as follows: Cell cycle arrest in human paclitaxel-resistant A2780T cells assessed as accumulation at sub-G1 phase at 2 to 4 uM after 24 hrs by FACS analysis. The class given is functional, cell-based. Conditions: A2780/Taxol. In short, it runs like this: as §2
The test system of data set [15] is Mus musculus. Description: Toxicity in BALB/c mouse assessed as mortality at 40 mg/kg, po for 2 weeks. In kind it is organism-based. Set-up: dose 40 mg/kg, route oral. Conditions: in vivo, 336 h.
Data set [16] relates to A2780. Briefly: Induction of apoptosis in human A2780 cells assessed as cell shrinkage, membrane blebbing, chromatin condensation and apoptotic body formation at 6 uM after 24 hrs by DAPI staining. In kind it is functional, cell-based. The essentials: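 A2780 cells exposed 24 h to 6 µM compound, then fixed, washed three times in PBS and stained 5 min with 0.1 µg/mL DAPI. Cells were washed, mounted in PBS with 10% glycerol and examined by fluorescence microscopy for shrinkage, blebbing, chromatin condensation and apoptotic bodies.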

Data set [17] can be described thus: Cell cycle arrest in human paclitaxel-resistant A2780T cells assessed as accumulation at sub-G1 phase after 24 hrs by FACS analysis. In kind it is functional, cell-based. Conditions: A2780/Taxol, in the assay text read “G1 phase” for “sub-G1 phase”. The essentials: as §2
The test system of data set [18] is A2780. Description: Cell cycle arrest in human A2780 cells assessed as accumulation at sub-G1 phase after 24 hrs by FACS analysis. The class given is functional, cell-based. Conditions: in the assay text read “G1 phase” for “sub-G1 phase”. In short, it runs like this: as §2
The subject of data set [19] is HEK293. Briefly: Cytotoxicity against human HEK293 cells after 48 hrs by MTT assay. The class given is cell-based. The conditions noted are these: HEK293, 48 h. In short, it runs like this:
as §1

T1 sequence (O43497 whole entry): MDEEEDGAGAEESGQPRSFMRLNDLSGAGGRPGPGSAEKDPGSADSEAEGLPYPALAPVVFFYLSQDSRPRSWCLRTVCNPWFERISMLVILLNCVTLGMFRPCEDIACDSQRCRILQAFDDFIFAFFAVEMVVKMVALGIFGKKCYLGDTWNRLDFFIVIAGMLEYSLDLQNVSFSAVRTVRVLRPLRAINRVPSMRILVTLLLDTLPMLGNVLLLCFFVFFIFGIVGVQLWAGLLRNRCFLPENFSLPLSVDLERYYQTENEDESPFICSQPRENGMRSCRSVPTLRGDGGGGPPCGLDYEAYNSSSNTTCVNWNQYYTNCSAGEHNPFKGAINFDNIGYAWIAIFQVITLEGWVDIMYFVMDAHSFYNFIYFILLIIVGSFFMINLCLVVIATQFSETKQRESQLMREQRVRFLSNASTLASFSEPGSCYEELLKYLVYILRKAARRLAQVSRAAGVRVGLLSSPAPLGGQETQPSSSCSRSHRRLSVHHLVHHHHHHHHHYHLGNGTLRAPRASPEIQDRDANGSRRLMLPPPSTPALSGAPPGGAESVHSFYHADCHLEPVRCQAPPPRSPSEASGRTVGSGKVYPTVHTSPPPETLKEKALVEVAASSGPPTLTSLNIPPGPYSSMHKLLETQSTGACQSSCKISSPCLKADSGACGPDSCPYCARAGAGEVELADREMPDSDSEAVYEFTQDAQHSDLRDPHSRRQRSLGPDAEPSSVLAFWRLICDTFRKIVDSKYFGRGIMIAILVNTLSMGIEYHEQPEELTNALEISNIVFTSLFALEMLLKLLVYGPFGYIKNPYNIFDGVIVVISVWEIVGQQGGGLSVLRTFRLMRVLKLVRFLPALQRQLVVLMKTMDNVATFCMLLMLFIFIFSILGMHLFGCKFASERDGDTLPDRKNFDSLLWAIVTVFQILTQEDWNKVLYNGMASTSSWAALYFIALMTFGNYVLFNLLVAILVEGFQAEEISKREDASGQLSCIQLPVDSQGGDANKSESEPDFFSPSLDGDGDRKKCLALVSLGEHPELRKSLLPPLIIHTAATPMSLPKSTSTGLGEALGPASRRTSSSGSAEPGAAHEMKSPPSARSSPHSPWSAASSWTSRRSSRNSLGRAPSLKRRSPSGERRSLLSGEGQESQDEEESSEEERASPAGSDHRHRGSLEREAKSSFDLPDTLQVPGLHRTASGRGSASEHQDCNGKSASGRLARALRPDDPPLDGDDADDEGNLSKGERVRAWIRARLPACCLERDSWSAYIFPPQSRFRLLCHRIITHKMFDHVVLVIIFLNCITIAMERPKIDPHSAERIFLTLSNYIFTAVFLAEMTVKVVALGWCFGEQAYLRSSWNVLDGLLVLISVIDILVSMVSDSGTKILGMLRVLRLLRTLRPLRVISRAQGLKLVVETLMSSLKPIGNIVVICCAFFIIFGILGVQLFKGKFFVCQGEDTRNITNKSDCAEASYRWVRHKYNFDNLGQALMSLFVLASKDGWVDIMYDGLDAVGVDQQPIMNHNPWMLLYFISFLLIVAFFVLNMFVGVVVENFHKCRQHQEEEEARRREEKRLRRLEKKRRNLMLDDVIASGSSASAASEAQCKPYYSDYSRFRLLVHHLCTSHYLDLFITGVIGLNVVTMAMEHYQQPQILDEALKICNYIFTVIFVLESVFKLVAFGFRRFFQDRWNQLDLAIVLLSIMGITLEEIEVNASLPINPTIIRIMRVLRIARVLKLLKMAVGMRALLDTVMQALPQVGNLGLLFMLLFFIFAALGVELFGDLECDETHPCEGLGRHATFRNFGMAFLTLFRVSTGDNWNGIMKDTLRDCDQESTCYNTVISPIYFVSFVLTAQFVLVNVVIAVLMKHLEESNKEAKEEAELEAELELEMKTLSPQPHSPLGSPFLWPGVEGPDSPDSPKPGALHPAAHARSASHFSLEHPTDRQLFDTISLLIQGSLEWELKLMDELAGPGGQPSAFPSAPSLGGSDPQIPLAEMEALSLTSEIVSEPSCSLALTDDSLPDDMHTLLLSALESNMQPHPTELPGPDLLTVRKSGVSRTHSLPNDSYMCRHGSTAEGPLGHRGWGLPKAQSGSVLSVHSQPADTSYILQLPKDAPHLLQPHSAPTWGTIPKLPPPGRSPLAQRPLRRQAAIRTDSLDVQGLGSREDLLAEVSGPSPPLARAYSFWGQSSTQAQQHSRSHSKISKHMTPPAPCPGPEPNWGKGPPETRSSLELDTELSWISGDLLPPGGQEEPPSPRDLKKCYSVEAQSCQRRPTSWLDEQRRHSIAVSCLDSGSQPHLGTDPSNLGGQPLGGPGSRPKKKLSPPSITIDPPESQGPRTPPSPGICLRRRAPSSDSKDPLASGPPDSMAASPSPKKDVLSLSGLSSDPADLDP

In the case of `COc1ccc(CNC(=O)CC2c3ccccc3N=C(N(C)CCCCCN(C)C)N2c2ccc(-c3ccccc3)cc2)cc1` (stereo not given), the IC50 in data set [1] worked out at 4.46 µM; in [2], 0.39 µM; in [3] it was 2.52 µM; in data set [5], 1.38 µM. Further, the inhibition in data set [4] was 68.2%.

Turning to `CN(C)CCN1CCN(C2=Nc3ccccc3C(CC(=O)NCc3ccccc3)N2c2ccc(-c3ccccc3)cc2)CC1` (stereo not given), the concentration for half-maximal inhibition (IC50) is 1.97 µM in data set [1], 2.39 µM in data set [3] and 1.39 µM in data set [5]. Further, the inhibition in data set [4] worked out at 46.8%.

On to `CN(C)CCCCCN(C)C1=Nc2ccccc2C(CC(=O)NCc2ccccc2)N1c1ccc(-c2ccccc2)cc1` (stereo not given), for which the “Ratio IC50” value in data set [6] worked out at 20. Besides, the half-maximal inhibitory concentration (IC50) in data set [1] worked out at 2.47 µM; in data set [2] it was 0.26 µM; in data set [3] it was 1.6 µM; in data set [5] it was 1.06 µM. For the same compound, the Activity stood at 25.6% in data set [7]; 71.4% in data set [8]; 5.8% in data set [9]; 63.3% in [10]; 95.4% in data set [11]; 5.3% in [12]. Moreover, the values for the Activity in [13] and in data set [14] were 61.4% and 14.7%, respectively. In addition, in [4], the inhibition amounted to 76.6%.

For the compound `CN(C)CCCCCN(C)C1=Nc2ccccc2C(CC(=O)NCc2ccccc2)N1c1ccc(-c2ccccn2)cc1` (stereo not given), the IC50 was 2.41 µM in data set [1] and above 5 µM in data set [3]. The inhibition in data set [4] was 30.9%.

Regarding `CN(C)CCN1CCN(C2=Nc3ccccc3C(CC(=O)NCc3ccccn3)N2c2ccc(-c3ccccc3)cc2)CC1` (stereo not given), the IC50 was 5.08 µM in data set [1], above 5 µM in [3] and 4.86 µM in data set [5]. In addition, in data set [4], the inhibition amounted to 43.9%.

As to `COc1ccc(CNC(=O)CC2c3ccccc3N=C(N3CCN(CCN(C)C)CC3)N2c2ccc(-c3ccccc3)cc2)cc1` (stereo not given), the IC50 in [1] is 2.47 µM; in data set [2], 0.31 µM; in [3] it was 3.82 µM; in [19], 9.28 µM; in [5], 1.44 µM. Further, the Activity in data set [7] was 63.8%; in data set [15], “Non-toxic”; in [9], 7.3%; in data set [10], 21.6%; in [17] it was “Dose-dependent effect”; in [18], “Dose-dependent effect”. Besides, the Activity in data set [12] worked out at 7.3%. For the same compound, in [16], the outcome was Active. Further, the inhibition in data set [4] is 75.9%.

As to `CN(C)CCN1CCN(C2=Nc3ccccc3C(CC(=O)NCc3ccc(F)cc3)N2c2ccc(-c3ccccc3)cc2)CC1` (stereo not given), the IC50 turned out to be 3.09 µM in data set [1]; 0.32 µM in data set [2]; 4 µM in [3]; 10 µM in data set [19]; 1.6 µM in data set [5]. Moreover, the Activity was 66.7% in data set [7]; “Non-toxic” in data set [15]; 7.1% in data set [9]; 18.1% in [10]; “Dose-dependent effect” in data set [17]; “Dose-dependent effect” in data set [18]. In [12], the Activity turned out to be 8.1%. In addition, the outcome in data set [16] was Active. In addition, the inhibition in [4] stood at 81%.

On to `COCC(=O)O[C@]1(CCN(C)CCCc2nc3ccccc3[nH]2)CCc2cc(F)ccc2[C@@H]1C(C)C` [MIBEFRADIL], for which the results for the IC50 in [1], in data set [3] and in data set [5] were 20.5 µM, 35.3 µM and 24.2 µM, respectively. Further, in [4], the inhibition was found to be 55.1%.

As for `CN(C)CCCCCCN(C)C1=Nc2ccccc2C(CC(=O)NCc2ccccc2)N1c1ccc(-c2ccccc2)cc1` (stereo not given), the “Ratio IC50” value in data set [6] is 20. The IC50 worked out at 5.78 µM in data set [1], 0.55 µM in [2], 1.74 µM in data set [3] and 1.19 µM in data set [5]. Further, the inhibition in [4] amounted to 66.7%.

Take `Cc1ccc(CNC(=O)CC2c3ccccc3N=C(N3CCN(CCN(C)C)CC3)N2c2ccc(-c3ccccc3)cc2)cc1` (stereo not given): the IC50 in [1] is 2.33 µM; in [2] it was 0.46 µM; in [3] it was 3.52 µM; in [5] it was 1.6 µM. Also, in data set [4], the inhibition was determined as 57.8%.

In the case of `CN(C)CCN1CCN(C2=Nc3ccccc3C(CC(=O)NCc3ccccc3)N2c2ccc(-c3ccccn3)cc2)CC1` (stereo not given), the IC50 in [3] and in data set [5] was above 5 µM throughout. Moreover, the inhibition in data set [4] worked out at 32.3%.

For `CN(C)CCCCN(C)C1=Nc2ccccc2C(CC(=O)NCc2ccccc2)N1c1ccc(-c2ccccc2)cc1` (stereo not given), the half-inhibitory concentration (IC50) in [1] turned out to be 9.78 µM; in [2], 0.31 µM; in data set [3] it was 3.97 µM; in data set [5], 1.65 µM. Further, the inhibition in data set [4] came out at 81.7%.

In the case of `CN(C)CCN1CCN(C2=Nc3ccccc3C(CC(=O)NCc3ccncc3)N2c2ccc(-c3ccccc3)cc2)CC1` (stereo not given), the IC50 in [1] was 11.7 µM; in data set [3] it was above 5 µM; in data set [5] it was above 5 µM. The inhibition in [4] came to 29.1%.

As a reminder, the IC50 is the concentration that gives 50% inhibition. What is called inhibition is how much of the control response was suppressed.
